Experimental data from ChEMBL document CHEMBL1126205, “Novel spirosuccinimides with incorporated isoindolone and benzisothiazole 1,1-dioxide moieties as aldose reductase inhibitors and antihyperglycemic agents” (1992).
Values belong to the molecule of their own block, whether it stands above or below them. Activity calls are given as the source filed them. The calls are words filed in the database; no cut-off is given here.

What was measured:
[1] = molecular target: Aldo-keto reductase family 1 member B1 (Bos taurus) (UniProt P16116); test: In vitro aldose reductase inhibitory activity measured by NADPH-dependent inhibition of glyceraldehyde reduction in a partially purified bovine lens preparation at 10E-6 M
How it was run: (§1)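 Aldose reductase partially purified from bovine lens. Inhibition of NADPH-dependent glyceraldehyde reduction is measured at the single stated concentration and reported as percent inhibition, the mean of two determinations.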

[2] = molecular target: Aldo-keto reductase family 1 member B1 (Bos taurus) (UniProt P16116); test: In vitro aldose reductase inhibitory activity measured by NADPH-dependent inhibition of glyceraldehyde reduction in a partially purified bovine lens preparation at 10E-7 M; how it was run: as §1
Mus musculus [3] = test: Antihyperglycemic activity measured as percent decrease in mice plasma glucose at 100 mg/Kg/day; assay type: functional
How it was run: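 Male db/db (C57BL/KsJ) mice, 4–6 per group, dosed at 100 mg/kg per day. Plasma glucose of the drug-treated group is expressed as percent decrease relative to a vehicle-treated control group. Values are mean ± SE, with p < 0.05 marked.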

Rattus norvegicus [4] = test: In vivo galactitol inhibitory activity measured by its ability to inhibit galactitol accumulation in sciatic nerve at 3 mg/Kg/day; NS=Not significant; assay type: functional, organism-based
How it was run: (§2)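 Rats (n = 6) fed 20% galactose for 4 days, with compound given in the diet at the stated daily dose. Galactitol accumulation was measured in lens, sciatic nerve and diaphragm, and % inhibition was taken versus the nontreated group. Means are from three to eight drug-treated tissue samples. Dunnett's multiple comparison test was applied, with p > 0.05 reported as not significant.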

Rattus norvegicus [5] = test: In vivo galactitol inhibitory activity measured by its ability to inhibit galactitol accumulation in diaphragm at 3 mg/Kg/day; NS=Not significant; assay type: functional, organism-based
How it was run: (§3)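 Rats (n = 6) fed 20% galactose for 4 days, with compound given in the diet at the stated mg/kg per day. Galactitol accumulation in lens, sciatic nerve or diaphragm is scored as percent inhibition versus the non-treated group, as means of 3–8 drug-treated tissue samples. Dunnett's multiple comparison test applies; NS means p > 0.05.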

Rattus norvegicus [6] = test: In vivo galactitol inhibitory activity measured by its ability to inhibit galactitol accumulation in lens at 3 mg/Kg/day; NS=Not significant; assay type: functional, organism-based; conditions: Lens of camera-type eye; how it was run: as §3
Rattus norvegicus [7] = test: In vivo galactitol inhibitory activity measured by its ability to inhibit galactitol accumulation in sciatic nerve at 6 mg/Kg/day; NS=Not significant (% Inhibition); assay type: functional, organism-based; how it was run: as §2
Rattus norvegicus [8] = test: In vivo galactitol inhibitory activity measured by its ability to inhibit galactitol accumulation in sciatic nerve at 3 mg/Kg/day; assay type: functional; how it was run: as §2
Rattus norvegicus [9] = test: In vivo galactitol inhibitory activity measured by its ability to inhibit galactitol accumulation in sciatic nerve at 10 mg/Kg/day; NS=Not significant (% Inhibition); assay type: functional, organism-based; how it was run: as §2
Rattus norvegicus [10] = test: In vivo galactitol inhibitory activity measured by its ability to inhibit galactitol accumulation in lens at 6 mg/Kg/day; assay type: functional, Lens of camera-type eye; conditions: Rattus norvegicus, Lens of camera-type eye; how it was run: as §3
Rattus norvegicus [11] = test: In vivo galactitol inhibitory activity measured by its ability to inhibit galactitol accumulation in diaphragm at 10 mg/Kg/day; assay type: functional; how it was run: as §3
Rattus norvegicus [12] = test: In vivo galactitol inhibitory activity measured by its ability to inhibit galactitol accumulation in diaphragm at 3 mg/Kg/day; assay type: functional; how it was run: as §3
Rattus norvegicus [13] = test: In vivo galactitol inhibitory activity measured by its ability to inhibit galactitol accumulation in diaphragm at 6 mg/Kg/day; assay type: functional; how it was run: as §3
Rattus norvegicus [14] = test: In vivo galactitol inhibitory activity measured by its ability to inhibit galactitol accumulation in lens at 10 mg/Kg/day; assay type: functional; conditions: Lens of camera-type eye; how it was run: as §3
Rattus norvegicus [15] = test: In vivo galactitol inhibitory activity measured by its ability to inhibit galactitol accumulation in lens at 3 mg/Kg/day; NS=Not significant (% Inhibition); assay type: functional, organism-based; conditions: Lens of camera-type eye; how it was run: as §3
Rattus norvegicus [16] = test: In vivo galactitol activity by measuring its ability to inhibit galactitol accumulation in diaphragm at 6 mg/Kg/day; assay type: functional; how it was run: as §3
Rattus norvegicus [17] = test: In vivo galactitol inhibitory activity measured by its ability to inhibit galactitol accumulation in lens at 66 mg/Kg/day; assay type: functional; conditions: Lens of camera-type eye; how it was run: as §2
Rattus norvegicus [18] = test: In vivo galactitol inhibitory activity measured by its ability to inhibit galactitol accumulation in diaphragm at 66 mg/kg/day; assay type: functional; how it was run: as §3
Rattus norvegicus [19] = test: In vivo galactitol inhibitory activity measured by its ability to inhibit galactitol accumulation in sciatic nerve at 66 mg/Kg/day; assay type: functional; how it was run: as §2
Rattus norvegicus [20] = test: In vivo galactitol inhibitory activity measured by its ability to inhibit galactitol accumulation in sciatic nerve at 4 mg/Kg/day; NS=Not significant (% Inhibition); assay type: functional, organism-based; how it was run: as §2
Rattus norvegicus [21] = test: In vivo galactitol inhibitory activity measured by its ability to inhibit galactitol accumulation in lens at 4 mg/Kg/day; NS=Not significant (% Inhibition); assay type: functional, organism-based; conditions: Lens of camera-type eye; how it was run: as §3
Rattus norvegicus [22] = test: In vivo galactitol inhibitory activity measured by its ability to inhibit galactitol accumulation in diaphragm at 4 mg/Kg/day; NS=Not significant (% Inhibition); assay type: functional, organism-based; how it was run: as §3
Rattus norvegicus [23] = test: In vivo galactitol inhibitory activity measured by its ability to inhibit galactitol accumulation in sciatic nerve at 109 mg/Kg/day; NS=Not significant (% Inhibition); assay type: functional, organism-based; how it was run: as §2
Rattus norvegicus [24] = test: In vivo galactitol inhibitory activity measured by its ability to inhibit galactitol accumulation in diaphragm at 109 mg/Kg/day; assay type: functional; how it was run: as §3
Rattus norvegicus [25] = test: In vivo galactitol inhibitory activity measured by its ability to inhibit galactitol accumulation in lens at 109 mg/Kg/day; NS=Not significant (% Inhibition); assay type: functional, organism-based; conditions: Lens of camera-type eye; how it was run: as §3
Rattus norvegicus [26] = test: In vivo galactitol inhibitory activity measured by its ability to inhibit galactitol accumulation in lens at 6 mg/Kg/day; NS=Not significant (% Inhibition); assay type: functional, organism-based; conditions: Lens of camera-type eye; how it was run: as §3
Rattus norvegicus [27] = test: In vivo galactitol activity by measuring its ability to inhibit galactitol accumulation in sciatic nerve at 6 mg/Kg/day; NS=Not significant (% Inhibition); assay type: functional, organism-based; how it was run: as §3
Mus musculus [28] = test: Antihyperglycemic activity measured as percent decrease in mice plasma glucose at 87 mg/Kg/day; assay type: functional
How it was run: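 Male db/db (C57BL/KsJ) mice, 4–6 per group, dosed at the stated mg/kg per day. Plasma glucose is expressed as percent decrease versus the vehicle-treated group. Values are mean ± SE.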

Compound: CCN1C(=O)c2ccc(Cl)cc2C12CC(=O)NC2=O (stereo not given)
inhibition [1]: 37%
inhibition [2]: 14%
Decrease (Mus musculus [3]): <15%
inhibition (Rattus norvegicus [4]): inactive
inhibition (Rattus norvegicus [5]): inactive
inhibition (Rattus norvegicus [6]): inactive

Compound: CN1C(=O)c2ccc(Cl)cc2C12CC(=O)NC2=O (single isomer, unassigned; (-)) [listing 1 of 2 here]
inhibition in vivo at 6 mg/kg/day (Rattus norvegicus [16]): 24%

Compound: CN1C(=O)c2ccccc2C12CC(=O)NC2=O (stereo not given)
inhibition [1]: 45%
inhibition [2]: 11%
Decrease (Mus musculus [3]): <15%
inhibition in vivo at 66 mg/kg/day (Rattus norvegicus [17]): 32%
inhibition in vivo at 66 mg/kg/day (Rattus norvegicus [18]): 58%
inhibition in vivo at 66 mg/kg/day (Rattus norvegicus [19]): 63%

Compound: CCCN1C(=O)c2cc(Cl)c(Cl)cc2C12CC(=O)NC2=O (stereo not given)
Decrease (Mus musculus [3]): <15%
inhibition (Rattus norvegicus [20]): inactive
inhibition (Rattus norvegicus [21]): inactive
inhibition (Rattus norvegicus [22]): inactive

Compound: CC(C)N1C2(CC(=O)NC2=O)c2ccccc2S1(=O)=O (stereo not given)
Decrease (Mus musculus [28]): 27%

Second part, led by results:

inhibition [1]: 61%
inhibition [2]: 26%
Compound: Cc1ccc2c(c1)C(=O)N(C)C21CC(=O)NC1=O (stereo not given)
Decrease (Mus musculus [3]): <15%
inhibition (Rattus norvegicus [7]): inactive
inhibition in vivo at 3 mg/kg/day (Rattus norvegicus [8]): 20%
inhibition (Rattus norvegicus [9]): inactive
inhibition in vivo at 6 mg/kg/day (Rattus norvegicus [10]): 13%
inhibition in vivo at 10 mg/kg/day (Rattus norvegicus [11]): 47%
inhibition in vivo at 3 mg/kg/day (Rattus norvegicus [12]): 27%
inhibition in vivo at 6 mg/kg/day (Rattus norvegicus [13]): 39%
inhibition in vivo at 10 mg/kg/day (Rattus norvegicus [14]): 12%
inhibition (Rattus norvegicus [15]): inactive

inhibition [1]: 45%
inhibition [2]: 18%
Compound: O=C1CC2(C(=O)N1)c1ccccc1C(=O)N2Cc1ccc(Cl)c(Cl)c1 (stereo not given)
Decrease (Mus musculus [3]): 21%
inhibition (Rattus norvegicus [23]): inactive
inhibition in vivo at 109 mg/kg/day (Rattus norvegicus [24]): 33%
inhibition (Rattus norvegicus [25]): inactive

inhibition [1]: 33%
inhibition [2]: 0%
Compound: CN1C(=O)c2ccc(Cl)cc2C12CC(=O)NC2=O (single isomer, unassigned; (-)) [listing 2 of 2 here]
inhibition (Rattus norvegicus [26]): inactive
inhibition (Rattus norvegicus [27]): inactive
